Laboratory results from article PMC6981055 (Biochemical pharmacology, 2019).
Values after ≈ are worked out from the molar mass of the structure shown. “Also recorded” adds a separate entry of the source.

Assays:
CEM tumor xenografts = test: Growth inhibition of CEM tumor xenografts, DI-87 with thymidine, PK-PD model; type: in vivo; settings: for Tumor growth, single agent: agent given alone
Method in brief: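 NSG mice (8–12 weeks) carried subcutaneous CEM xenografts (2 × 10^6 cells, PBS/matrigel 50/50). Dosing began at 50 mm3: oral gavage QD or BID for 16–18 days (PEG-200:Transcutol:Labrasol:Tween-80, 5:3:1:1), plus thymidine 2 g/kg i.p. BID in saline. Controls: thymidine alone, compound plus saline, vehicle plus saline. Tumor size tracked (n=5). An Emax indirect-response PD model was linked to population PK tumor concentrations.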

[1] = type: in vivo, NSG mice
Method in brief: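 Female NSG mice with subcutaneous CEM xenografts (from 50 mm3) given oral gavage at 10, 25 or 50 mg/kg in PEG-200:Transcutol:Labrasol:Tween-80 (5:3:1:1). One terminal plasma and tumor sample per mouse at 1, 3, 6, 9 and 24 h (n=5 per time point). Methanol extraction with internal standard, LC-MS/MS-MRM. Population model with gut depot, plasma and tumor compartments (ADVAN6, TRANS1), exponential inter-subject error and actual tumor volumes.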

CEM cells = test: Cell proliferation assay: rescue of CEM cells from gemcitabine; type: cell-based, human; settings: CEM cells treated with gemcitabine with and without DI-87
Method in brief: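 CEM cells plated at 1×10^3 cells/well, exposed to increasing gemcitabine concentrations (up to 10 μM) with or without 1 μM test compound for 72 hr. Viability read by CellTiter-Glo luminescence after 5 min at room temperature.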

[2] = target: bovine serum albumin (BSA) (Bos taurus, UniProt P02769); test: Protein binding assessed by IC50 of dCK inhibitor in presence of BSA; type: in vitro ADME; settings: 25 and 50 mg/mL BSA
Method in brief: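 IC50 was compared between the two BSA levels, with duplicate determinations (n=2) reported as mean±SD.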

dCK = dCK (Homo sapiens, UniProt P27707); test: dCK activity in CEM tumors by [18F]CFA MicroPET/CT, PK-PD model; type: in vivo, NSG mice
Method in brief: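 Male NSG mice bearing subcutaneous CEM tumors (250 mm3) received a single oral dose (5, 10 or 25 mg/kg) in lipid/surfactant vehicle, one time point per mouse (N=4 per time point). Mice were anesthetized and given 740 kBq [18F]CFA i.v. 3 h before imaging. MicroPET/CT acquisition ran 10 min with MAP reconstruction, co-registered CT and manual 3D tumor regions of interest. Modelled tumor concentrations were linked to the effect compartment; linear, Emax and sigmoid Emax fits were compared.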

[3] = oral 10, 25, 50 mg/kg, plasma-tumor population PK model
[4] = plasma-tumor population PK model
[5] = sigmoid Emax indirect response model

Sequence of dCK (P27707 whole entry): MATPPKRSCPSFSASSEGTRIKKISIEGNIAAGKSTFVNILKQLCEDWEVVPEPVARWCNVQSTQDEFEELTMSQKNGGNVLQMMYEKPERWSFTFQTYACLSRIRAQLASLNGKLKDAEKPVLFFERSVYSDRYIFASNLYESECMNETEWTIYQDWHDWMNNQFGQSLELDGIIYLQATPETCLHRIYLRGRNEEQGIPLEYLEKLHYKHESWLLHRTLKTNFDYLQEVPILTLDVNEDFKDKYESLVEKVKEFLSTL
Sequence of bovine serum albumin (BSA) (P02769 25-607): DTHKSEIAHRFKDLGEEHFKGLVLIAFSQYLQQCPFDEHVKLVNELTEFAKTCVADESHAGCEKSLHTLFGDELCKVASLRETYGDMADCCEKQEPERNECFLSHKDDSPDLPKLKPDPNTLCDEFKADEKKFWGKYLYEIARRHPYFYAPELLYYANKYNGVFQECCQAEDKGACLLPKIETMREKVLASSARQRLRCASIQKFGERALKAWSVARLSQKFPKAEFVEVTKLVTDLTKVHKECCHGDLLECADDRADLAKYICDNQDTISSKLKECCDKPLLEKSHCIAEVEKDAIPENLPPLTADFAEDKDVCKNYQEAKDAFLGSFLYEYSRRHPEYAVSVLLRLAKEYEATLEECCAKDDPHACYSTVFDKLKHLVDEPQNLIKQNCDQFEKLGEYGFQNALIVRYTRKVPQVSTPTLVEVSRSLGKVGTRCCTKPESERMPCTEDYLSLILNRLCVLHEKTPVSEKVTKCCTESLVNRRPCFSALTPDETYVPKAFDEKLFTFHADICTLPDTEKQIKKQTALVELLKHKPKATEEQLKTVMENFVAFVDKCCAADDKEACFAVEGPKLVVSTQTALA

SMILES: Cc1cn([C@H]2C[C@H](O)[C@@H](CO)O2)c(=O)[nH]c1=O [thymidine, reference compound]
- Tumor growth, single agent (CEM tumor xenografts; data not shown): tumor growth curves similar to the control

SMILES: COc1ccc(-c2nc([C@@H](C)Sc3nc(N)cc(N)n3)c(C)s2)cc1OCCN1CCOCC1 [DI-87, (R)-2-((1-(2-(4-methoxy-3-(2-morpholinoethoxy)phenyl)-5-methylthiazol-4-yl)ethyl)thio)pyrimidine-4,6-diamine]
- Half-life (plasma) ([1]; 0.693/(CL/V)): 4.2 h
- half-life ([1]; female, NSG, mouse, plasma, oral, Half-life (plasma), 0.693/(CL/V)): 4 h
- KA (absorption constant) ([1]; fixed to the estimate from the plasma PK model): 0.66 (FIXED) hr
- Time of peak tumor concentration ([1]; oral 10, 25, 50 mg/kg, CEM tumor): 3 to 9 h
- CL [1, 3]: 7.67 mL/min/kg
- V (plasma volume of distribution) [1, 3]: 2.78 L/kg
- Q (intercompartmental clearance plasma-tumor) [1, 4]: 0.075 mL/min/kg
- Scalar [1, 4]: 3.69
- Prevention of gemcitabine cytotoxicity (CEM cells): fully prevented cytotoxicity following gemcitabine treatment
- Protein binding (IC50 in presence of BSA) [2]: low protein binding; also recorded: retained its potency in the presence of albumin
- Protein binding (IC50 in presence of BSA) ([2]; listed as (R)-DI-87): comparatively lower than its predecessor
- Tumor growth inhibition (CEM tumor xenografts; DI-87 25 mg/kg BID oral with thymidine 2 g/kg i.p. BID, 25 mg/kg): Near complete growth inhibition; also recorded: maximal tumor growth inhibition
- Emax, Growth Inhibition PK-PD Model (CEM tumor xenografts; Emax indirect response model, DI-87 with i.p. thymidine): 1.06
- EC50 (CEM tumor xenografts; Mus musculus, ip, read-out: EC50, Growth Inhibition PK-PD Model): 3.63 µg/mL (≈ 7.22 µM)
- Tumor growth, single agent (CEM tumor xenografts; data not shown): tumor growth curves similar to the control; also recorded: essentially no ability to inhibit growth
- Tolerability as a single agent (CEM tumor xenografts; single agent, higher doses, data not shown): well tolerated at higher doses
- EC50 (dCK): 617 nM
- Gamma (Hill coefficient), DCK inhibition PK-PD model (dCK; [5]): 58.6
- Kin, DCK inhibition PK-PD model (dCK; [5]): 0.76
- Kout, DCK inhibition PK-PD model (dCK; [5]): 0.12
- Emax, DCK inhibition PK-PD model (dCK; sigmoid Emax indirect response model, linked to tumor concentrations): 1.20
- dCK inhibition (PET) (dCK; single oral dose 5 mg/kg): minimal dCK inhibition with rapid recovery
- dCK inhibition (PET) (dCK; single oral dose 10 mg/kg): full inhibition with recovery initiating at the 12 hr time point
- Earliest time of full dCK inhibition (PET) (dCK; single oral dose 25 mg/kg): 3 h
- Time to full recovery of dCK enzyme activity (PET) (dCK; single oral dose 25 mg/kg): ≤ 36 h
